Data taken from ChEMBL document CHEMBL3585289, “Potent and Selective Amidopyrazole Inhibitors of IRAK4 That Are Efficacious in a Rodent Model of Inflammation” (ACS Med Chem Lett, 2015).
In brackets after ≈: the same amount, converted by molar mass. Activity calls are given as the source filed them. The rule behind the calls is not given here.

How the values were obtained:
[1] = target: BDNF/NT-3 growth factors receptor (Homo sapiens) (UniProt Q16620); assay: Inhibition of recombinant human TRKB at 10 uM relative to control
BDNF/NT-3 growth factors receptor (Homo sapiens), sequence (Q16620 32-822 limits assumed): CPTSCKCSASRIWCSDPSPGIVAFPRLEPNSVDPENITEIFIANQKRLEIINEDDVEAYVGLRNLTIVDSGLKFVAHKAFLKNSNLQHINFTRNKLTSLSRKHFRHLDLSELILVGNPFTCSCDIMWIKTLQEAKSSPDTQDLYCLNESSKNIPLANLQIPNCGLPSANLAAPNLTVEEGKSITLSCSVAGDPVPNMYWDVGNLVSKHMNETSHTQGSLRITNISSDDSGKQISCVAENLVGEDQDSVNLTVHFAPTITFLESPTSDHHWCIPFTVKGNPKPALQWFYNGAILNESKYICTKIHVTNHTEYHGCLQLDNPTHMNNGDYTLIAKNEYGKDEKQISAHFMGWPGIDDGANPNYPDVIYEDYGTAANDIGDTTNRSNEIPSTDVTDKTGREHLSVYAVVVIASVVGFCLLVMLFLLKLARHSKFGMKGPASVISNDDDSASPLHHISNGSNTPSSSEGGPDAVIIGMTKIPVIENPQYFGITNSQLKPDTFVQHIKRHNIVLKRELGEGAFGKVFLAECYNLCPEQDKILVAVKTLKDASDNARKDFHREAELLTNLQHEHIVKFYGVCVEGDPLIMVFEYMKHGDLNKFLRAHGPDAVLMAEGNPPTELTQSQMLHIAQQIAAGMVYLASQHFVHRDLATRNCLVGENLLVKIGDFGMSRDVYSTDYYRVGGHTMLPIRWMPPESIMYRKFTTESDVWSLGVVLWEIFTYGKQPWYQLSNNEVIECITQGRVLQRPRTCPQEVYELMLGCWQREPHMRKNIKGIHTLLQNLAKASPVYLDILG

Rattus norvegicus [2] = assay: Antiinflammatory activity in Lewis rat peritonitis model assessed as reduction of TLR2 agonist PAM2CSK4-induced TNF-alpha production in plasma at 100 mg/kg, po administered 1 hr prior to PAM2CSK4 challenge measured after 3 hrs relative to vehicle-treated control; format: functional; set-up: scale not given: the % may be the effect or the level left
Procedure, shortened: (§1)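 Female Lewis rats (n = 9) dosed by oral gavage at 100 mg/kg. One hour later, TLR2 agonist PAM2CSK4 injected intraperitoneally. Plasma collected 3 h after injection for cytokine levels and drug exposure. Cytokines expressed relative to a vehicle-only group.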

[3] = target: T1, Interleukin-1 receptor-associated kinase 4 (Homo sapiens, UniProt Q9NWZ3); assay: biochemical
T1 sequence (Q9NWZ3 whole entry): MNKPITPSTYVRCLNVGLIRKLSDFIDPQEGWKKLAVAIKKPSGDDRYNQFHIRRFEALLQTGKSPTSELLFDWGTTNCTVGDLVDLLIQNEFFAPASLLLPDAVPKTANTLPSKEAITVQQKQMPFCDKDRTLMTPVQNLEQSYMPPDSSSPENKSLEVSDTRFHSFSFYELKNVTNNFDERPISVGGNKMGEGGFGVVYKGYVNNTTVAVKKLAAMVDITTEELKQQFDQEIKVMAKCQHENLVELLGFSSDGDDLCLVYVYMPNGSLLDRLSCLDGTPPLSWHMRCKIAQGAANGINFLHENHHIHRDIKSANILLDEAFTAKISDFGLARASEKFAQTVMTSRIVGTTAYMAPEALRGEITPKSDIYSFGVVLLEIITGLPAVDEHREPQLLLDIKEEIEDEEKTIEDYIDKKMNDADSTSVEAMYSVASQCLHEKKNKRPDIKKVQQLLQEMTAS

Rattus norvegicus [4] = assay: Antiinflammatory activity in Lewis rat peritonitis model assessed as reduction of TLR2 agonist PAM2CSK4-induced IL-6 production in plasma at 100 mg/kg, po administered 1 hr prior to PAM2CSK4 challenge measured after 3 hrs relative to vehicle-treated control; format: functional; procedure, shortened: as §1
Rattus norvegicus [5] = assay: Antiinflammatory activity in Lewis rat peritonitis model assessed as reduction of TLR2 agonist PAM2CSK4-induced IFN-gamma production in plasma at 100 mg/kg, po administered 1 hr prior to PAM2CSK4 challenge measured after 3 hrs relative to vehicle-treated control; format: functional; procedure, shortened: as §1
Pgp [6] = assay: Apparent permeability across pig LLC-PK1 cells expressing human or mouse Pgp; format: ADME, cell-based, Sus scrofa
[7] = AUC (0 to 6 hrs) in Sprague-Dawley rat at 10 mg/kg, po administered as cassette dosing; format: ADME, organism-based; set-up: time < 6 hr, dose 10 mg/kg, route oral; conditions: in vivo
[8] = target: T2, Interleukin-1 receptor-associated kinase 4 (Homo sapiens) (UniProt Q9NWZ3); assay: Inhibition of recombinant human IRAK4 at 10 uM relative to control
T2 sequence (whole entry): T1 sequence (Q9NWZ3 whole entry)

Rattus norvegicus [9] = assay: Antiinflammatory activity in Lewis rat peritonitis model assessed as reduction of TLR2 agonist PAM2CSK4-induced IL-1beta production in plasma at 100 mg/kg, po administered 1 hr prior to PAM2CSK4 challenge measured after 3 hrs relative to vehicle-treated control; format: functional; set-up: scale not given: the % may be the effect or the level left; procedure, shortened: as §1
[10] = target: T1, Interleukin-1 receptor-associated kinase 4; assay: Inhibition of IRAK4 in human THP1-XBlue cells assessed as suppression of TLR4 agonist LPS-induced activation of NF-kappaB preincubated for 1 hr followed by LPS challenge measured after 5 hrs by secreted embryonic alkaline phosphatase reporter gene assay; format: cell-based, THP-1
[11] = Kinetic aqueous solubility of the compound in phosphate buffered saline at pH 7 at 25 degC after 24 hrs by HPLC/DAD method; format: physicochemical; conditions: read-out: Kinetic_solubility
[12] = Plasma concentration in PAM2CSK4 challenged Lewis rat peritonitis model at 100 mg/kg, po administered 1 hr prior to PAM2CSK4 challenge measured after 3 hrs; format: ADME, organism-based; procedure, shortened: as §1
[13] = AUC (0 to 8 hrs) in Sprague-Dawley rat at 10 mg/kg, po administered as cassette dosing; format: ADME, organism-based; set-up: dose 10 mg/kg, time < 8 hr, route oral; conditions: in vivo
[14] = Drug metabolism in rat hepatocytes assessed as monooxidized metabolite formation; format: ADME, cell-based, Hepatocyte
[15] = target: Misshapen-like kinase 1 (Homo sapiens) (UniProt Q8N4C8); assay: Inhibition of recombinant human MINK1 at 10 uM relative to control
Misshapen-like kinase 1 (Homo sapiens), sequence (Q8N4C8 whole entry, looked up): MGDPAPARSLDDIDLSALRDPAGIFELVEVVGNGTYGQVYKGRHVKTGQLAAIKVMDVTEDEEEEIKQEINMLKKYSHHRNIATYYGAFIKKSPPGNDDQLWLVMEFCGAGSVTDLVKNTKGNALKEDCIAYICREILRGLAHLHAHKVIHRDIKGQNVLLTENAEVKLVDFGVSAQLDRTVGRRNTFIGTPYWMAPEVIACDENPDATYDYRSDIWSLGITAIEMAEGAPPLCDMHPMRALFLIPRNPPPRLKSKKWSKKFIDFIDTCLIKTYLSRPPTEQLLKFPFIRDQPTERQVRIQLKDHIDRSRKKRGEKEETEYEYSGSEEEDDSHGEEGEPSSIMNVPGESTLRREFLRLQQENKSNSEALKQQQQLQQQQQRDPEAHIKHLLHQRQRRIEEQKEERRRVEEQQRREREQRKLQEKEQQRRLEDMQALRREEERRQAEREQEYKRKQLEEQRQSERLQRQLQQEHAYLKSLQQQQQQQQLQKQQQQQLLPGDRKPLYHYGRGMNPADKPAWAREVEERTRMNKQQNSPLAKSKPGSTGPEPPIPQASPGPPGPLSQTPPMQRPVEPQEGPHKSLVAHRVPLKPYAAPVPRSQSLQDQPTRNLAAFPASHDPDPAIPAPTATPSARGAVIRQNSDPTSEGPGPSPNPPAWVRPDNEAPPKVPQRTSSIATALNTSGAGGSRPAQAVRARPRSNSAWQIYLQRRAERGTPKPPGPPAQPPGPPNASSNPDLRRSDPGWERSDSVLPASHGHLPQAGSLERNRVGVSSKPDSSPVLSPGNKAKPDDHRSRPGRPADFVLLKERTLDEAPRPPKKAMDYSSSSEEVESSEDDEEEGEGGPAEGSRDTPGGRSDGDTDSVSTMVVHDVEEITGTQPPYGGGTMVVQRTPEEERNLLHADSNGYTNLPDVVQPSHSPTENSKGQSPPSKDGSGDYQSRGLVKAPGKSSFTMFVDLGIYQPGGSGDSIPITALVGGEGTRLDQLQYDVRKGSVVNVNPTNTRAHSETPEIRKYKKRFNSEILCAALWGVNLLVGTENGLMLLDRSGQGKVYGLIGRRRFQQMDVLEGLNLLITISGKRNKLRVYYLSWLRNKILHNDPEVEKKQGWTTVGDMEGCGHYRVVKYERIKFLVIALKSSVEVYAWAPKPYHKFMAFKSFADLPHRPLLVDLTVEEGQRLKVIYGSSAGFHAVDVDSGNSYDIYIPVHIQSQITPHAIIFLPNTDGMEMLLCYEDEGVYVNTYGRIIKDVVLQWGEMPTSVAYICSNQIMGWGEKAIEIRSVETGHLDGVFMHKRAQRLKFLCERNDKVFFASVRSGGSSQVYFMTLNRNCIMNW

Mus musculus [16] = assay: Antiinflammatory activity in CIA-MAB-50-induced BALB/c mouse arthritis model assessed as decrease in LPS-induced paw size at 2 mg/kg, po qd administered on day 3 to 10 post LPS challenge measured on day 10 relative to vehicle-treated control; format: functional, organism-based
Procedure, shortened: (§2)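 BALB/c female mice given arthritogenic monoclonal antibody CIA-MAB-50 (2.5 mg) on day 0, then LPS booster (25 μg i.p.) on day 3. Oral gavage once daily on days 3–10; vehicle group received methylcellulose. Paw size measured on days 0, 3, 6, 8 and 10. Study ended on day 10, and day-10 paw size was compared with vehicle.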

Pgp [17] = assay: Activity at rat Pgp assessed as apparent permeability by cell-based assay; format: ADME; conditions: not told
Mus musculus [18] = assay: Antiinflammatory activity in CIA-MAB-50-induced BALB/c mouse arthritis model assessed as decrease in LPS-induced paw size at 100 mg/kg, po qd administered on day 3 to 10 post LPS challenge measured on day 10 relative to vehicle-treated control; format: functional, organism-based; procedure, shortened: as §2
[19] = target: T2, Interleukin-1 receptor-associated kinase 4 (Homo sapiens); conditions: 1 uM
[20] = AUC (0 to 8 hrs) in Sprague-Dawley rat at 2 mg/kg, iv; format: ADME, organism-based; set-up: dose 2 mg/kg, time < 8 hr, route intravenous; conditions: in vivo
Rattus norvegicus [21] = assay: Antiinflammatory activity in Lewis rat peritonitis model assessed as reduction of TLR2 agonist PAM2CSK4-induced IL-8 production in plasma at 100 mg/kg, po administered 1 hr prior to PAM2CSK4 challenge measured after 3 hrs relative to vehicle-treated control; format: functional; set-up: scale not given: the % may be the effect or the level left; procedure, shortened: as §1
[22] = Oral bioavailability in Sprague-Dawley rat at 10 mg/kg administered as cassette dosing; format: ADME, organism-based; conditions: in vivo
[23] = AUC (0 to 24 hrs) in mouse at 5 mg/kg, po; format: ADME, organism-based; set-up: dose 5 mg/kg, time < 24 hr, route oral; conditions: in vivo
[24] = Fraction unbound in rat plasma at 10 uM after 6 hrs by dialysis method; format: ADME, cell-free

| Structure (SMILES) | IC50 [3] | AUC(0-t) at 6 h [7] | solubility kinetic at 24 h [11] | other results |
| --- | --- | --- | --- | --- |
| CC(C)N1CCC(c2cc(NC(=O)c3cnn4cccnc34)n(-c3ccc(C4CC4)cc3F)n2)CC1 | 13 nM | – | – | AUC(0-t) at 8 h [13]: 1.11 µM·h |
| CS(=O)(=O)N1CCC(c2cc(NC(=O)c3cnn4cccnc34)n(-c3ccc(C4CC4)cc3F)n2)CC1 | 85 nM | – | – | – |
| CS(=O)(=O)N1CCC(c2cc(NC(=O)c3cnn4cccnc34)n(-c3ccccc3)n2)CC1 | 280 nM | – | – | – |
| COc1ccc(-c2cc(NC(=O)c3cnn4cccnc34)n(-c3ccc(C)cc3)n2)cn1 | 310 nM | – | 3 µM (≈ 1.28 µg/mL) | – |
| COc1ccc(-c2cc(NC(=O)c3cnn4cccnc34)n(-c3ccc(C)cc3)n2)cc1OC | 44 nM | – | < 2 µM | Drug metabolism [14]: metabolite_detected |
| Cc1ccc(-n2nc(C3CCN(S(C)(=O)=O)CC3)cc2NC(=O)c2cnn3cccnc23)c(F)c1 | 40 nM | 11.8 µM·h | – | – |
| Cc1cnc(-n2nc(C3CCN(S(C)(=O)=O)CC3)cc2NC(=O)c2cnn3cccnc23)nc1 | 180 nM | – | – | – |
| COc1ccc(-c2cc(NC(=O)c3cnn4cccnc34)n(-c3ccc(C)cc3)n2)cc1 | 170 nM | – | < 2 µM | inhibition [15]: > 80%; inhibition [8]: > 80% |
| Cc1ccc(-n2nc(N3CCN(S(C)(=O)=O)CC3)cc2NC(=O)c2cnn3cccnc23)nc1 | 2 nM | – | – | AUC(0-t) at 8 h [13]: 8.9 µM·h |
| COc1cc(-c2cc(NC(=O)c3cnn4cccnc34)n(-c3ccc(C)cc3)n2)ccn1 | 390 nM | 1.39 µM·h | < 2 µM | – |
| CS(=O)(=O)N1CCC(c2cc(NC(=O)c3cnn4cccnc34)n(-c3ccc(C4CC4)cn3)n2)CC1 | 20 nM | – | – | AUC(0-t) at 8 h [13]: 1.9 µM·h |
| C[C@@H]1C[C@H]2[C@@H]3CCC4=CC(=O)C=C[C@]4(C)[C@@]3(F)[C@@H](O)C[C@]2(C)[C@@]1(O)C(=O)CO | – | – | – | Activity (Mus musculus [16]): Active |
| Cc1ccc(-n2nc(-c3ccncc3)cc2NC(=O)c2cnn3cccnc23)cc1 | 61 nM | – | < 2 µM | – |
| Cc1ccc(-n2nc(C3CCN(C(C)C)CC3)cc2NC(=O)c2cnn3cccnc23)nc1 | 7 nM | – | – | – |
| Cc1ccc(-n2nc(-c3cccnc3)cc2NC(=O)c2cnn3cccnc23)cc1 | 99 nM | 0.44 µM·h | < 2 µM | – |
| Cc1ccc(-n2nc(N3CCN(C)CC3)cc2NC(=O)c2cnn3cccnc23)nc1 | 5 nM | – | – | Papp (Pgp [17]): 32 ×10⁻⁶ cm/s; Activity (Mus musculus [18]): Active; AUC(0-t) at 8 h [13]: 1.7 µM·h; inhibition [19]: > 80%; AUC(0-t) at 8 h [20]: 1.29 µM·h; Activity (Rattus norvegicus [2]): 32%; Activity (Rattus norvegicus [21]): 34%; bioavailability [22]: 28%; Activity (Rattus norvegicus [4]): 85%; Activity (Rattus norvegicus [5]): 30%; Activity (Rattus norvegicus [9]): 28%; IC50 [10]: 83 nM; AUC(0-t) at 24 h [23]: 2.3 µM·h; fraction unbound at 6 h, 10 µM [24]: 0.21 |
| Cc1ccc(-n2nc(C3CCN(S(C)(=O)=O)CC3)cc2NC(=O)c2cnn3cccnc23)nc1 | 27 nM | – | – | AUC(0-t) at 8 h [13]: 0.045 µM·h; inhibition [8]: > 80% |

The next lines start with results.

| IC50 [3] | AUC(0-t) at 6 h [7] | solubility kinetic at 24 h [11] | Structure (SMILES) | other results |
| --- | --- | --- | --- | --- |
| 67 nM | 19.3 µM·h | < 2 µM | Cc1ccc(-n2nc(C3CCN(S(C)(=O)=O)CC3)cc2NC(=O)c2cnn3cccnc23)cc1 | inhibition [1]: > 80%; Activity (Rattus norvegicus [2]): 21%; Activity (Rattus norvegicus [4]): inactive; Activity (Rattus norvegicus [5]): inactive; Papp (Pgp [6]): 31 ×10⁻⁶ cm/s; inhibition [8]: > 80%; Activity (Rattus norvegicus [9]): 28%; IC50 [10]: 2400 nM; concentration at 3 h [12]: 2660 nM |
| 47 nM | 0.28 µM·h | 170 µM (≈ 75.4 µg/mL) | Cc1ccc(-n2nc(C3CCN(C(C)C)CC3)cc2NC(=O)c2cnn3cccnc23)cc1 | – |
| 220 nM | – | – | Cc1ccc(-n2nc(C3CCN(C(N)=O)CC3)cc2NC(=O)c2cnn3cccnc23)cc1 | – |
| 180 nM | 0.71 µM·h | 163 µM (≈ 72.3 µg/mL) | CC(=O)N1CCC(c2cc(NC(=O)c3cnn4cccnc34)n(-c3ccc(C)cc3)n2)CC1 | – |
| 80 nM | – | 172 µM (≈ 69.1 µg/mL) | Cc1ccc(-n2nc(C3CCNCC3)cc2NC(=O)c2cnn3cccnc23)cc1 | – |
| 71 nM | 0.43 µM·h | – | COc1ccc(-n2nc(C3CCN(S(C)(=O)=O)CC3)cc2NC(=O)c2cnn3cccnc23)cc1 | – |
| 59 nM | 5.26 µM·h | – | CS(=O)(=O)N1CCC(c2cc(NC(=O)c3cnn4cccnc34)n(-c3ccc(C4CC4)cc3)n2)CC1 | – |
| 150 nM | – | 165 µM (≈ 68.6 µg/mL) | Cc1ccc(-n2nc(C3CCN(C)CC3)cc2NC(=O)c2cnn3cccnc23)cc1 | – |
| 2100 nM | – | – | Cc1cccc(-n2nc(C3CCN(S(C)(=O)=O)CC3)cc2NC(=O)c2cnn3cccnc23)c1 | – |
| 370 nM | 2.37 µM·h | 99 µM (≈ 35.5 µg/mL) | Cc1ccc(-n2nc(C3CC3)cc2NC(=O)c2cnn3cccnc23)cc1 | – |
| 690 nM | – | < 3 µM | Cc1ccc(-n2nc(-c3ccccc3)cc2NC(=O)c2cnn3cccnc23)cc1 | – |
| 2400 nM | – | < 2 µM | Cc1ccc(-n2nc(C3CCCCC3)cc2NC(=O)c2cnn3cccnc23)cc1 | – |
| 410 nM | 0.45 µM·h | 24 µM (≈ 9.66 µg/mL) | Cc1ccc(-n2nc(C3CCOCC3)cc2NC(=O)c2cnn3cccnc23)cc1 | – |
